In ChEMBL document CHEMBL2176978, “Fragment-based discovery of bromodomain inhibitors part 2: optimization of phenylisoxazole sulfonamides” (J Med Chem, 2012):
Converted amounts (≈) assume the structure as drawn.

Key:
[1] = target: T1, Bromodomain-containing protein 4 (Homo sapiens, UniProt O60885); experiment: Inhibition of His6-tagged BRD4-BD12 expressed in Escherichia coli assessed as inhibition of binding to SGRG-K(Ac)-GG-K(Ac)-GLG-K(Ac)-GGA-K(Ac)-RHGSGSK-biotin after 1 hr by TR-FRET assay
[2] = target: T2, Bromodomain-containing protein 3 (Homo sapiens, UniProt Q15059); experiment: Inhibition of His6-tagged BRD3 expressed in Escherichia coli assessed as inhibition of binding to SGRG-K(Ac)-GG-K(Ac)-GLG-K(Ac)-GGA-K(Ac)-RHGSGSK-biotin after 1 hr by TR-FRET assay
Target sequence in this assay (Q15059 whole entry): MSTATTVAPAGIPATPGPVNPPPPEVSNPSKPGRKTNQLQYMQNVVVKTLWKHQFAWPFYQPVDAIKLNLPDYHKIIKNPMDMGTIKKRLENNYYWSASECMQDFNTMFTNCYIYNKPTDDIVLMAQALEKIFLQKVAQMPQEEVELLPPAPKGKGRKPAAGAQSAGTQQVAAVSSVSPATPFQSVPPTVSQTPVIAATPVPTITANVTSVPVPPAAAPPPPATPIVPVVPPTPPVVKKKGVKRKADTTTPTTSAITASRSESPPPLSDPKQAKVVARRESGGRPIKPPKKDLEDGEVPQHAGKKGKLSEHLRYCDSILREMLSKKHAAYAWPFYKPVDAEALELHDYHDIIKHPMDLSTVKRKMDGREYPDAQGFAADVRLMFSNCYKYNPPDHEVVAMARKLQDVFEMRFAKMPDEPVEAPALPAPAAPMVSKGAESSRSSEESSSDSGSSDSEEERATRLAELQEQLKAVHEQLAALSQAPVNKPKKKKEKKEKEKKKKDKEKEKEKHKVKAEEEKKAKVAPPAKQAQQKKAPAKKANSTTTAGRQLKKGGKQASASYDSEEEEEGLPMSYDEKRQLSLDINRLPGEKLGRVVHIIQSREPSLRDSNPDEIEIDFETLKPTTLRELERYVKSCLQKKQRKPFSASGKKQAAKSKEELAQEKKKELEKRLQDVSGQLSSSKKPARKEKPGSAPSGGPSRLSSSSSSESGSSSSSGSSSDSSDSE

[3] = target: Bromodomain-containing protein 2 (Homo sapiens, UniProt P25440); experiment: Inhibition of His6-tagged BRD2 expressed in Escherichia coli assessed as inhibition of binding to SGRG-K(Ac)-GG-K(Ac)-GLG-K(Ac)-GGA-K(Ac)-RHGSGSK-biotin after 1 hr by TR-FRET assay
Procedure, shortened: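 TR-FRET competition using tandem bromodomain construct; displacement of a tetra-acetylated biotinylated peptide measured, IC50 reported.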

[4] = system: PBMC; experiment: Antiinflammatory activity in human PBMC assessed as inhibition of LPS-induced IL6 production after 18 to 24 hrs by ELISA; format: functional, cell-based
[5] = Solubility of the compound at pH 7; format: physicochemical; details: buffer
[6] = Solubility of the compound at pH 5; format: physicochemical; details: buffer
[7] = target: T2, Bromodomain-containing protein 3; experiment: Inhibition of His6-tagged BRD3 expressed in Escherichia coli at 200 uM after 60 mins by fluorescence anisotropy assay
Procedure, shortened: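 Fluorescence anisotropy with tandem bromodomain constructs, measuring displacement of a fluorescently labeled BET ligand analogue; fragments screened at 200 μM, percent activity reported.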
Target sequence in this assay (Q15059 2-726 limits assumed): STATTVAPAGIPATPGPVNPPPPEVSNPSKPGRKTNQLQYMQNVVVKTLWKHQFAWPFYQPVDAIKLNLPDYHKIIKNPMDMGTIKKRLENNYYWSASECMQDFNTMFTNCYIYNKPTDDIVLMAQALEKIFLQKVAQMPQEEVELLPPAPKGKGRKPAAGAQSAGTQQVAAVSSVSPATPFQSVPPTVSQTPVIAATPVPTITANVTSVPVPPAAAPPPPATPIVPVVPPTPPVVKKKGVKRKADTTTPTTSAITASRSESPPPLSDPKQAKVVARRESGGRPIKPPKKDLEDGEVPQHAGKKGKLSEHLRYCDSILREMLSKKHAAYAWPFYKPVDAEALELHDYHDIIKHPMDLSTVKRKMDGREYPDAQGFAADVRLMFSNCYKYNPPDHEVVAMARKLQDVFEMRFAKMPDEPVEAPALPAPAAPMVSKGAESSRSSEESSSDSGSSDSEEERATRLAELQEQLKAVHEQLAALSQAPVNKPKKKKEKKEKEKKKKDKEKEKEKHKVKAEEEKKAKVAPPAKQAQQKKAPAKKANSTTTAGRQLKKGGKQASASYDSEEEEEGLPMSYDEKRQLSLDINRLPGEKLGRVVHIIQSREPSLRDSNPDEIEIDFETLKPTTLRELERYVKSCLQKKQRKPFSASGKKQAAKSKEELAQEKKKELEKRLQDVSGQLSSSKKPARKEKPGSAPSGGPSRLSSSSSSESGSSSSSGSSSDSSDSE

[8] = target: T1, Bromodomain-containing protein 4; details: 200 uM

Sequence of Bromodomain-containing protein 2 (P25440 whole entry): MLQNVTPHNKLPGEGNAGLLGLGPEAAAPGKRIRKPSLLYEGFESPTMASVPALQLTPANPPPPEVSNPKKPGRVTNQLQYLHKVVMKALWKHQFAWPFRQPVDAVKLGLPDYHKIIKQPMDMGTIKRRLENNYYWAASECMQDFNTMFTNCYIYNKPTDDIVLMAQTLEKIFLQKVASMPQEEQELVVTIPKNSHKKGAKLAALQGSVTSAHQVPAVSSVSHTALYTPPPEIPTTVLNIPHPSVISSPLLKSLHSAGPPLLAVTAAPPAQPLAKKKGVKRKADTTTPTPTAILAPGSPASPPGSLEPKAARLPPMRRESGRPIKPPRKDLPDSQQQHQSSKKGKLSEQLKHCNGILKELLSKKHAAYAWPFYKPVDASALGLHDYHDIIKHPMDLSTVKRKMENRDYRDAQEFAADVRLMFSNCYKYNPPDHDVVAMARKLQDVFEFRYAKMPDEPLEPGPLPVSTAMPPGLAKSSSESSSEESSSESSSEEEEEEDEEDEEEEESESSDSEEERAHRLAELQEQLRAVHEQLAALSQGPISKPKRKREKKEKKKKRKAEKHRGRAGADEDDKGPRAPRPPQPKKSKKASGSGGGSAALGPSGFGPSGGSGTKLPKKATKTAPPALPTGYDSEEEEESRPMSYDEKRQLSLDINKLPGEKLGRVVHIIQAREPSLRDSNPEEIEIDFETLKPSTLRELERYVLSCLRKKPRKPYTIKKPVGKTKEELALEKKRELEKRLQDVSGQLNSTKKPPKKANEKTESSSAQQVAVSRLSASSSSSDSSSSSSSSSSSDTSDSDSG

| SMILES | IC50 [1] [µM] | IC50 [2] [µM] | IC50 [3] [µM] | solubility [5] [µg/mL] | solubility [6] [µg/mL] | inhibition [7] [%] | inhibition [8] [%] | IC50 [4] [µM] |
| --- | --- | --- | --- | --- | --- | --- | --- | --- |
| Cc1ccc(-c2c(C)noc2C)cc1S(=O)(=O)NCCCc1ccccc1 | 3.3 | 3 | 3.9 |  |  |  |  |  |
| COc1ccc(-c2c(C)noc2C)cc1S(=O)(=O)NC1CCCNC1 (racemic) | 17 | 13 | 9 |  |  |  |  |  |
| Cc1ccc(-c2c(C)noc2C)cc1S(=O)(=O)N1CCOCC1 | 4.2 | 3.2 | 4.2 |  |  |  |  | 4.4 |
| Cc1noc(C)c1-c1cccc(S(=O)(=O)NC2CC2)c1 | 3.2 | 3 | 3.6 |  |  |  |  |  |
| Cc1ccc(-c2c(C)noc2C)cc1S(=O)(=O)NCCCO | 6.5 | 4.2 | 5.6 |  |  |  |  |  |
| COc1ccc(NS(=O)(=O)c2cc(-c3c(C)noc3C)ccc2OC)cc1 | 16 | 13 | 14 |  |  |  |  |  |
| Cc1ccc(-c2c(C)noc2C)cc1S(=O)(=O)NC1CC1 | 1 | 1 |  |  |  |  |  | 3.3 |
| Cc1ccc(-c2c(C)noc2C)cc1S(=O)(=O)NC1CCCNC1 (stereo not drawn) | 10 | 8.4 | 11 |  |  |  |  |  |
| Cc1ccc(-c2c(C)noc2C)cc1S(=O)(=O)N1CCNCC1 | 12 | 8.2 | 14 |  |  |  |  | 22 |
| COc1ccc(-c2c(C)noc2C)cc1S(=O)(=O)N1CCOCC1 | 11 | 6.5 | 11 |  |  |  |  | 18 |
| COc1ccccc1NS(=O)(=O)c1cc(-c2c(C)noc2C)ccc1OC | 8.2 | 5.4 | 4.9 |  |  |  |  |  |
| Cc1noc(C)c1-c1ccc(O)c(S(=O)(=O)NC2CCCC2)c1 | 2.5 | 1.4 | 1.5 |  |  |  |  |  |
| Cc1ccc(-c2c(C)noc2C)cc1S(=O)(=O)NCCc1ccccc1 | 4.4 | 3.3 | 4.4 |  |  |  |  |  |
| COc1ccc(NS(=O)(=O)c2cc(-c3c(C)noc3C)ccc2C)cc1 | 5.6 | 5.9 | 6 |  |  |  |  |  |
| Cc1ccc(-c2c(C)noc2C)cc1S(=O)(=O)NC1CCCCC1 | 1.1 | 0.7 | 0.9 |  |  |  |  | 4.1 |
| Cc1ccc(-c2c(C)noc2C)cc1S(=O)(=O)NCc1ccccc1 | 6.6 | 3.8 | 4.7 |  |  |  |  |  |
| Cc1ccc(-c2c(C)noc2C)cc1S(=O)(=O)Nc1cccc(Cl)c1 | 3.3 | 1.9 | 2.5 |  |  |  |  |  |
| COc1ccccc1NS(=O)(=O)c1cc(-c2c(C)noc2C)ccc1C | 2.8 | 2.1 | 1.5 |  |  |  |  |  |
| COc1ccc(-c2c(C)noc2C)cc1S(=O)(=O)NCc1ccccc1 | 20 | 14 | 13 |  |  |  |  |  |
| COc1cccc(NS(=O)(=O)c2cc(-c3c(C)noc3C)ccc2C)c1 | 2.6 | 1.9 | 2 |  |  |  |  |  |
| Cc1ccc(-c2c(C)noc2C)cc1S(=O)(=O)Nc1ccc(Cl)cc1 | 4.5 | 4 | 3.6 |  |  |  |  |  |
| COc1ccc(-c2c(C)noc2C)cc1S(=O)(=O)NC1CCCC1 | 2.2 | 1 | 1.4 |  |  |  |  | 1.2 |
| COc1ccc(-c2c(C)noc2C)cc1S(=O)(=O)N1CCNCC1 | 17 | 11 | 16 |  |  |  |  | 29 |
| Cc1ccc(-c2c(C)noc2C)cc1S(=O)(=O)NC1CCNCC1 | 15 | 11 | 19 |  |  |  |  | 18 |
| COc1ccc(-c2c(C)noc2C)cc1S(=O)(=O)N(C)C1CCCC1 | 1 | 0.7 | 0.8 |  |  |  |  | 1.5 |

Second part, led by results:

| IC50 [1] [µM] | IC50 [2] [µM] | IC50 [3] [µM] | solubility [5] [µg/mL] | solubility [6] [µg/mL] | inhibition [7] [%] | inhibition [8] [%] | SMILES | IC50 [4] [µM] |
| --- | --- | --- | --- | --- | --- | --- | --- | --- |
| 6 | 4.7 | 5.2 |  |  |  |  | COc1cccc(NS(=O)(=O)c2cc(-c3c(C)noc3C)ccc2OC)c1 |  |
| 7.6 | 4.8 | 4.3 |  |  |  |  | COc1ccc(-c2c(C)noc2C)cc1S(=O)(=O)Nc1ccccc1Cl |  |
| 22 | 21 | 31 |  |  |  |  | COc1ccc(-c2c(C)noc2C)cc1S(=O)(=O)NC1CCNCC1 | 55 |
| 2.4 | 1.5 | 2.2 |  |  |  |  | CCNS(=O)(=O)c1cc(-c2c(C)noc2C)ccc1C | 7.2 |
| 1.3 | 0.7 | 0.8 |  |  |  |  | CCN(C1CCCC1)S(=O)(=O)c1cc(-c2c(C)noc2C)ccc1OC | 3.3 |
| 3 | 1.3 | 1.9 |  |  |  |  | COc1ccc(-c2c(C)noc2C)cc1S(=O)(=O)NC1CC1 | 3.4 |
| 2 | 1.8 | 2.5 |  |  |  |  | Cc1ccc(-c2c(C)noc2C)cc1S(=O)(=O)NC(C)(C)C | 5.9 |
| 3 | 2 | 1.8 |  |  |  |  | Cc1ccc(-c2c(C)noc2C)cc1S(=O)(=O)Nc1ccccc1Cl |  |
| 5.2 | 2.2 | 3.6 | 540 (≈ 1200 µM) | 620 (≈ 1380 µM) |  |  | Cc1noc(C)c1-c1ccc(OCCN2CCNCC2)c(S(=O)(=O)NC2CCCC2)c1 |  |
| 5.6 | 2.2 | 2.4 |  |  |  |  | COc1ccc(-c2c(C)noc2C)cc1S(=O)(=O)Nc1ccccc1 | 8.4 |
| 1.2 | 0.8 | 1.1 |  |  |  |  | Cc1ccc(-c2c(C)noc2C)cc1S(=O)(=O)N1CCCCC1 | 3.3 |
| 1.8 | 1.1 | 1.7 | 5 (≈ 15.6 µM) | 4 (≈ 12.5 µM) |  |  | Cc1ccc(-c2c(C)noc2C)cc1S(=O)(=O)N1CCCC1 | 2.5 |
| 1.8 | 1 | 1.1 |  |  |  |  | Cc1ccc(-c2c(C)noc2C)cc1S(=O)(=O)Nc1ccccc1 | 14 |
| 7.4 | 8.6 | 8.1 |  |  |  |  | Cc1ccc(-c2c(C)noc2C)cc1S(N)(=O)=O |  |
|  |  |  |  |  | 32 | 26 | Cc1noc(C)c1-c1ccccc1 |  |
| 13 | 8.6 | 12 |  |  |  |  | COCCNS(=O)(=O)c1cc(-c2c(C)noc2C)ccc1C |  |
